Screens (PubChem)
A selection: hits, their analogues and other compounds. The true share with any hit is near 1.5%.
CSN inh: blocks human CSN-mediated cullin deneddylation | Q92905 | Purified CSN, SCF-Nedd8-OG deneddylation, fluorescence polarization | inhibition, % at 12.5 µM | 0.38% of 360,000 active;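 active = pattern-corrected inhibition above about 35%, with an unprinted fluorescence ratio check between 0.5 and 1.5, limit read from the data, passing the limit was not always enough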;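 note: 0% = enzyme with substrate and 100% = substrate without enzyme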
Target sequence (Q92905 whole entry, looked up, one chain of several): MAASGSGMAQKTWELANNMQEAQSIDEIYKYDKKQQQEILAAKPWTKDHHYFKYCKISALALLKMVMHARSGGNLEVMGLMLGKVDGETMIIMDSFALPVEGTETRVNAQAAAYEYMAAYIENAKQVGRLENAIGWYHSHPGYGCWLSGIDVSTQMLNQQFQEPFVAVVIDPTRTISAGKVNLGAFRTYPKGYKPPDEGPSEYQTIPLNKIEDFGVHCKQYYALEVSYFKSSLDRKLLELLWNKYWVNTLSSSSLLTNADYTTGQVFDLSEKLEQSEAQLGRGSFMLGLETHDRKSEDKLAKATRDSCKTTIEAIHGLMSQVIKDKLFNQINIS
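Assay system: Purified human Csn5 enzyme expressed in HEK293T cells | Amount: Enzyme 0.24 nM | Measured by: Fluorescence polarization readout | Medium: Tris/NaCl/DTT buffer, pH 7.5 | Compound dosing: One concentration, 12.5 µM, 0.25% DMSO | Times: 90 min incubation of compound, enzyme and substrate at room temperature | Control set: no-enzyme wells high, enzyme-with-substrate wells low | Read-out: % inhibition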
aDG glyco act: alpha-DG glycosylation activation. Pro5-aDG cells, alpha-DG glycosylation AlphaScreen (IIH6); 0% Pro5, 100% B10-LARGE cell signal. activation, % at 10 µM. 0.22% of 360,000 active. AID 624168;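 active = activation of at least 8% versus controls, or a plate z-score of at least 8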;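 note: Pro5 are CHO cells carrying HIG-tagged alpha-DG that lacks glycosylation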
HNF4A DNA FP: change in binding of human HNF4 alpha to DNA. activity change, % at 10 µM. HNF4a-FITC DNA binding, fluorescence polarization, 1 h. 0.3% of 360,000 active. P41235; in the data active = activity change above about 30%, passing the limit was not always enough
Rev-erbA mod: modulates human Rev-erb alpha binding to DNA. AID 1259318. Rev-erbα–FITC-DNA binding, fluorescence polarization, 90 min. P20393. 0.79% of 370,000 active. activity, % at 10 µM;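 active = activity above about 14%, limit read from the data; passing the limit was not always enough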;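 note: 0% = DMSO wells with 35 nM protein and 100% = DMSO wells with 750 nM protein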
Rev-erbA confirm: Rev-erb alpha (human) modulation, hit confirmation; shares compounds with Rev-erbA mod; activation, % at 25 µM; Rev-erb alpha FITC-DNA binding, fluorescence polarization, 90 min; 61% of 3,000 active;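 active = activation at or above a set limit, or at least 3 SD above the negative control mean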;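 note: 0% = 35 nM protein with DMSO and 100% = 750 nM protein high control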
RORg DNA counter: RORgamma DNA-binding activity, dose-response counter-screen; shares compounds with Rev-erbA mod; purified RORgamma protein-FITC-DNA binding, fluorescence polarization; IC50, µM; 8% of 910 active;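 active = Compounds whose fitted half-maximal concentration for disrupting protein-DNA binding is below 10 micromolar; the record names Rev-erb in its text, so the target is in doubt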
* marks the source's active call; other numbers are inactive results; i = inactive; . = no result given.

SMILES	CSN inh	aDG glyco act	HNF4A DNA FP	Rev-erbA mod	Rev-erbA confirm	others
Cc1ccc(C(C)C)c(OCCn2ccnc2C)c1	3	0	-3	3	.
O=C(N/N=C/c1ccc(Br)s1)c1ccco1	-4	0	-2	6	.
Cc1sc2ncnc(SCC(=O)N3c4ccccc4Sc4ccc(Cl)cc43)c2c1C	-3	1	3	132*	17*
Cc1sc2ncnc(SCC(=O)NC(=O)c3cccn3C)c2c1C	-1	0	3	39*	25*
COc1ccc(-c2noc(COc3ccc4ccccc4c3Br)n2)cc1OC	-3	0	-2	29*	17*
COc1cc2[nH]c(=S)nc(NCCc3ccc(C)cc3)c2cc1OC	-4	4	2	76*	52*	RORg DNA counter=4*
Cc1ccc(-c2nc3ccccc3s2)cc1NC(=O)c1ccc2c(c1)OCO2	0	0	-3	10	.
Cc1ccc2sc(NC(=O)CSc3nc(C)cc(C)c3C#N)nc2c1	-1	0	-1	29*	6
CC(=O)c1ccc(N2CCN(S(=O)(=O)c3ccc4c(c3)NC(=O)CO4)CC2)cc1	-1	0	3	38*	22*
CC(C)(C)OC(=O)NCc1cc(F)ccc1/C=C/S(=O)(=O)NCc1ccccc1	.	.	.	9	.
Cc1cc(NC(=O)c2cccc(C(=O)Nc3cc(C)on3)n2)no1	12	0	0	22*	17*
CCOc1ccc(S(=O)(=O)N(C)c2ccc(OCC(=O)Nc3nc(-c4cc(OC)ccc4OC)cs3)cc2)cc1	2	1	3	25*	30*
COc1ccc2ccccc2c1C=Nn1c(-c2n[nH]c3c2CCC3)n[nH]c1=S	.	.	.	5	.
O=C(O)CCCN1C(=O)/C(=C\c2ccc(-c3nc4ccccc4s3)o2)SC1=S	117	0	26	9	.
CC[C@H]1C=C[C@@H](C(=O)NS(=O)(=O)c2ccc(C)cc2)N(C(C)=O)C1	.	.	.	-3	.
Cc1ccc(/C=C/C(=O)c2ccccc2O)cc1	5	0	1	-2	.
O=C(O)Cc1cn(-c2ccccc2)nc1-c1ccccc1	-6	0	2	-1	.
Cc1ccc(-c2nc3cc(Br)cnc3nc2-c2ccc(C)cc2)cc1	-2	0	-2	26*	16
O=C(CCSc1nnc2ccccn12)Nc1ccc(F)cc1	-8	0	0	-2	.
Cc1cc(/C=C2\C(=N)N3C(SCc4ccccc4)=NSC3=NC2=O)c(C)n1Cc1ccccc1	5	0	17	73*	41*
Cc1ccc2cc(CN(c3cccc(C)c3C)S(=O)(=O)c3ccccc3)c(=O)[nH]c2c1	3	0	3	20*	-2
CC1=C(C(=O)O)N2C(=O)[C@@H](NC(=O)[C@H](N)C3=CCC=CC3)[C@@H]2SC1	.	.	.	-2	.
Cc1nnc(C)n1N=Cc1ccc(Cl)c([N+](=O)[O-])c1	.	.	.	-6	.
COc1ccc(Cl)cc1C(=O)Nc1ccc(Br)c(C)n1	-1	0	-7	28*	4
Cc1nc(N2CCN(c3ccccn3)CC2)c2c(C)c(C(=O)Nc3ccc(F)cc3Cl)sc2n1	-6	0	5	34*	20*
SMILES	CSN inh	aDG glyco act	HNF4A DNA FP	Rev-erbA mod	Rev-erbA confirm	others
COc1cc2oc(=O)cc(-c3ccc(-c4ccc(CO)cc4)cc3)c2c(OC)c1OC	5	0	1	30*	28*	RORg DNA counter=>40
CC(C)c1ccc(-c2c(C#N)c(N)nc(SCC(=O)N3CCCCC3)c2C#N)cc1	-2	0	2	83*	69*	RORg DNA counter=>40
O=S(=O)(NCCOc1ccccc1F)c1cccc(Br)c1	-8	0	2	18*	2
CCC(CC)C1=NN2C(=N)/C(=C\c3cc(C)n(-c4cccc(C)c4)c3C)C(=O)N=C2S1	10	0	5	32*	-7
CCOC(=O)c1sc2ncn(CC(=O)NCC3CCCO3)c(=O)c2c1C (stereo not drawn)	-1	0	1	-1	.
CC(=O)Nc1ccc(NC(=O)CCSCCc2ccccn2)cc1	3	0	1	0	.
CC(C)C[C@@H]1COc2cc(Br)ccc2S(=O)(=O)N1Cc1cn(Cc2ccco2)nn1	.	.	.	-3	.
CCCC1(c2ccccc2)NC(=O)N(CC(=O)Nc2sc(-c3ccccc3)cc2C(=O)OCC)C1=O (stereo not drawn)	2	0	3	56*	50*	RORg DNA counter=>40
O=[N+]([O-])c1ccc(-c2nc(-c3cccs3)c(-c3cccs3)[nH]2)cc1	28	0	32	24*	33*	RORg DNA counter=>40
COC(=O)c1cc2cc(Cl)ccc2nc1SC	-1	0	3	98*	53*	RORg DNA counter=i
c1csc(-c2nc(-c3ccc(-c4ccon4)s3)no2)c1	3	0	0	21*	11
CCOC(=O)c1cnc2c(-c3ccccc3)c(C)nn2c1N	-6	0	2	12	.
COc1ccc(N=Cc2ccccc2O)cc1	1	0	4	0	.
CC(=O)c1sc(NC(=O)c2ccc(Cl)cc2)nc1C	0	0	-1	26*	17
CC(=O)N1CCc2c1cccc2S(=O)(=O)NC(CC(C)C)C(=O)Nc1ccc(Cl)c(Cl)c1 (stereo not drawn)	.	.	.	-4	.
CCOC(=O)Cc1csc(NC(=O)c2csc(C)c2)n1	3	0	-3	-1	.
O=C(c1ccc2c(c1)OCO2)N1CCC(Oc2cccnc2)CC1	.	.	.	1	.
COc1ccc(-n2c(SCC(=O)NCCCSC)nnc2-c2ccncc2)cc1	.	.	.	1	.
CCCCNC(=O)NS(=O)(=O)c1ccc(NC(=O)CSc2nnc(-c3cccs3)n2-c2ccc(OC)cc2)cc1	.	.	.	-4	.
O=C(NC1CCCCN(Cc2cccc(Cl)c2)C1=O)c1ccc2ccccc2c1 (stereo not drawn)	.	.	.	3	.
COc1ccc(NC(=O)c2cc3nc(-c4ccccc4)cc(-c4ccccc4)n3n2)c(OC)c1	1	0	-7	21*	14
O=C(NCc1ccccc1Cl)c1ccc2c(=O)n(CCCN3CCCC3=O)c(=S)[nH]c2c1	-3	0	3	29*	18*
O=C(NCCc1ccccc1)OCc1cn(Cc2cccc(Cl)c2)nn1	.	.	.	6	.
